What all share (type): functional
The test system of experiment [1] is Mus musculus. The experiment can be described thus: Time of peak effect of toxicity of compound was measured by both MES and sc Met test in mice. The essentials: (§1)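 Phase II quantification in mice after ip dosing. ED50 (scMet or MES) measured at the time of peak effect. TD50 (rotorod neurologic deficit) measured at the time of peak neurologic deficit. Medians and 95% confidence limits by the Litchfield-Wilcoxon method. Protective index = TD50/ED50. Time of peak effect determined in the MES or scMet test.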

The subject of experiment [2] is Mus musculus. Description: Anticonvulsant activity was measured by rotarod toxicity test on mice at 1 hr at the dose of 100 mg/kg; number of animals protected/number of animals tested, 0/2. (The rotarod test checks motor coordination on a turning rod.)
Experiment [3] deals with Mus musculus. The experiment can be described thus: Anticonvulsant activity was measured by maximal electroshock test on mice at 4 h at the dose of 300 mg/kg; number of animals protected/number of animals tested 0/1. A general note: The maximal electroshock test induces tonic seizures with an electrical stimulus.
For experiment [4], the system named is Mus musculus. The experiment can be described thus: Anticonvulsant activity was measured by rotarod toxicity test on mice at 4 h at the dose of 300 mg/kg; number of animals protected/number of animals tested 0/2.
Experiment [5] has as its system Mus musculus. The experiment can be described thus: Anticonvulsant activity was measured by maximal electroshock test on mice at 30 min at the dose of 300 mg/kg; number of animals protected/number of animals tested 1/1.
For experiment [6], the species on record is Mus musculus. The experiment can be described thus: Protective index (TD50/ED50) value in scMET test in mice. In short, it runs like this:
as §1

Experiment [7] deals with Mus musculus. The experiment can be described thus: Anticonvulsant activity was measured by maximal electroshock test on mice at 0.25 hr at the dose of 100 mg/kg; number of animals protected/number of animals tested 0/2.
The subject of experiment [8] is Mus musculus. Description: Anticonvulsant activity was measured by subcutaneous pentylenetetrazole test on mice at 4 hr at the dose of 300 mg/kg; number of animals protected/number of animals tested 0/1.
The test system of experiment [9] is Mus musculus. Description: Effective dose was measured in mouse by subcutaneous pentylenetetrazole method by ip administration. In short, it runs like this: as §1
Experiment [10] is filed under the species Mus musculus. Description: Protective index (TD50/ED50) value in MES test in mice.
The test system of experiment [11] is Mus musculus. The experiment can be described thus: Effective dose was measured in mouse by maximal electroshock method by ip administration. The essentials:
as §1

Experiment [12] relates to Mus musculus. The experiment can be described thus: Time of peak effect of activity of compound was measured by both MES and sc Met test in mice. The essentials:
as §1

Experiment [13] relates to Mus musculus. Description: Anticonvulsant activity was measured by subcutaneous pentylenetetrazole test on mice at 30 min at the dose of 300 mg/kg; number of animals protected/number of animals tested 1/1.
Experiment [14] has as its system Mus musculus. The experiment can be described thus: Anticonvulsant activity was measured by rotarod toxicity test on mice at 30 min at the dose of 300 mg/kg; number of animals protected/number of animals tested 0/4.
Experiment [15] concerns Mus musculus. Description: Anticonvulsant activity was measured by rotarod toxicity teston mice at 0.25 hr at the dose of 100 mg/kg; number of animals protected/number of animals tested 0/2.

The structures appear in SMILES notation.

As usually defined, the ED50 is the midpoint of the dose-response relation. As for `O=C1CC2(CCCC2)C(=O)N1OCc1ccc(C(F)(F)F)cc1`, the TPE in the experiment on Mus musculus [1] was 0.25; in the experiment with Mus musculus [12] it was 2. Further, the Ratio in the experiment with Mus musculus [2] came to 0; in the experiment with Mus musculus [3], 0; in the experiment with Mus musculus [4] it was 0; in the experiment on Mus musculus [5], 1; in the experiment on Mus musculus [7] it was 0; in the experiment on Mus musculus [8], 0. The Ratio in the experiment with Mus musculus [13] was 1; with Mus musculus [14], 0; with Mus musculus [15], 0. In addition, the PI in the experiment filed under Mus musculus [6] and in the experiment listed under Mus musculus [10] was greater than 1.7 each time. The ED50 in the experiment on Mus musculus [9] and with Mus musculus [11] was 300 mg/kg each time.

The values are drawn from ChEMBL document CHEMBL1126893, “Synthesis and CLOGP correlation of imidooxy anticonvulsants” (J Med Chem, 1993).
